The values below come from the array DNA melting data of Ke et al. (doi:10.1101/2024.01.08.574731).

Data set [1] is described as follows: melting temperature; fluorescence melt of hairpins on a sequencing array, two-state fit, raised by 9.35 °C to match UV melts. As to conditions: sodium 0.088 M. Put shortly: (§1)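 Melting temperature and folding enthalpy were derived from bootstrapped two-state fits. The fitted temperatures were raised by 9.35 °C to agree with UV melts, and four replicates were combined by inverse variance. The underlying data were Cy3 fluorescence images of library hairpins, with annealed Cy3 and quencher oligos, on a sequenced MiSeq flow cell in 50 mM Na-HEPES pH 8.0, 25 mM NaCl, taken in 2.5 °C steps up to 60 °C, normalised to pre-quench Cy3 and to control constructs.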

Data set [2] in a line: folding enthalpy; higher = less favourable; fluorescence melt of hairpins on a sequencing array, two-state fit. As to conditions: sodium 0.088 M. Put shortly: as §1

For the sequence GGCCGAGCGAAAGCTGCC (((..(((....)))))), the Tm in data set [1] worked out at 50.7 °C. Also, the folding enthalpy in data set [2] was -21.4 kcal/mol.

GGCCGAGGAAACCCGGCC (((((.(....).))))): the Tm in data set [1] amounted to 65.5 °C. Besides, the folding enthalpy in data set [2] is -36.9 kcal/mol.

GGCCGAGGAAACTCGACC ((.((((....)))).)): in data set [1], the Tm was determined as 51.4 °C. Besides, in data set [2], the folding enthalpy is -35 kcal/mol.

Regarding GGCCGCCGAAAGGCAGCC (((.(((....))).))), the Tm in data set [1] came to 67.4 °C. The folding enthalpy in data set [2] is -25.5 kcal/mol.

Take GGCCGCCGAAAGGCTGCC (((.(((....))).))): the Tm in data set [1] turned out to be 65.5 °C. For the same sequence, the folding enthalpy in data set [2] was -30.7 kcal/mol.

On to GGCCGCGAAAGCGAAGCC ((((((....)))..))), for which the Tm in data set [1] was found to be 58.9 °C. Also, the folding enthalpy in data set [2] was -27.7 kcal/mol.

In the case of GGCCGCGAAAGCGGTGCC ((((((....)))..))), the Tm in data set [1] came to 55.7 °C. In addition, in data set [2], the folding enthalpy was -10 kcal/mol.

As to GGCCGCGGAAACGCAGCC (((.(((....))).))), the Tm in data set [1] amounted to 61.3 °C. Also, in data set [2], the folding enthalpy is -38.1 kcal/mol.

In the case of GGCCGGCGAAAGCCTGCC (((.(((....))).))), in data set [1], the Tm came out at 65.2 °C. For the same sequence, the folding enthalpy in data set [2] was -29.7 kcal/mol.

For GGCCGTCCGAAAGGAGCC (((..(((....)))))), the Tm in data set [1] was determined as 43.4 °C. In addition, the folding enthalpy in data set [2] was -15.8 kcal/mol.

GGCCTACGAAAGTAAGCC (((.(((....))).))): in data set [1], the Tm was 49.5 °C. Also, in data set [2], the folding enthalpy was -35 kcal/mol.

As for GGCCTACGAAAGTAGCC (((.(((....)))))), in data set [1], the Tm is 53.6 °C. In addition, the folding enthalpy in data set [2] was -22.4 kcal/mol.

GGCCTAGGAAACTAAGCC (((.(((....))).))): the Tm in data set [1] is 38.2 °C. The folding enthalpy in data set [2] is -20.1 kcal/mol.

As for GGCCTAGGAAACTAGACC ((.((((....)))).)), in data set [1], the Tm was 40.6 °C. The folding enthalpy in data set [2] was -28.6 kcal/mol.

For the sequence GGCCTAGGAAACTGGGCC ((((.((....)).)))), the Tm in data set [1] stood at 57.9 °C. The folding enthalpy in data set [2] is -47.7 kcal/mol.

With GGCCTCCGAAAGGAAGCC (((.(((....))).))), the Tm in data set [1] was found to be 55.5 °C. In data set [2], the folding enthalpy is -40.9 kcal/mol.

GGCCTCGAAAGAGGAGCC ((((((....)))..))): in data set [1], the Tm was determined as 47.2 °C. Further, in data set [2], the folding enthalpy is -14.5 kcal/mol.

Turning to GGCCTCGAAAGAGGCGCC ((((((....)))..))), the Tm in data set [1] turned out to be 66.5 °C. The folding enthalpy in data set [2] was -6.36 kcal/mol.

For GGCCTGCGAAAGCAGCC (((.(((....)))))), in data set [1], the Tm was found to be 61.1 °C. The folding enthalpy in data set [2] was -15.8 kcal/mol.

As for GGCCTGGGAAACCAGACC ((.((((....)))).)), in data set [1], the Tm is 49 °C. Besides, the folding enthalpy in data set [2] is -30.1 kcal/mol.

For the sequence GGCCTTACGAAAGTAGCC (((..(((....)))))), the Tm in data set [1] is 36.8 °C. Moreover, the folding enthalpy in data set [2] is -22.1 kcal/mol.

With GGCCTTGCGAAAGCAGCC (((..(((....)))))), the Tm in data set [1] came to 45.2 °C. The folding enthalpy in data set [2] was -15.8 kcal/mol.

GGCCTTGGAAACAAGGTC (.(((((....))))).): the Tm in data set [1] worked out at 55.7 °C. In data set [2], the folding enthalpy was -34.4 kcal/mol.

With GGCGAACGAAAGTTAGCC (((.(((....))).))), in data set [1], the Tm is 59.8 °C. Further, the folding enthalpy in data set [2] was -34.4 kcal/mol.

In the case of GGCGAACGAAAGTTTGCC (((.(((....))).))), in data set [1], the Tm is 62.1 °C. Moreover, in data set [2], the folding enthalpy was -37 kcal/mol.

Turning to GGCGAAGAAATTCGCC ((((((....)))))), in data set [1], the Tm was 63.1 °C. The folding enthalpy in data set [2] was -36.2 kcal/mol.

Regarding GGCGACCGAAAGGTAGCC (((.(((....))).))), the Tm in data set [1] is 69 °C. Besides, the folding enthalpy in data set [2] is -26.2 kcal/mol.

For the sequence GGCGACGAAAGTCAGCC ((((((....))).))), the Tm in data set [1] is 65.6 °C. For the same sequence, the folding enthalpy in data set [2] was -28.1 kcal/mol.

As to GGCGACGAAAGTCCGGCC ((((((....)))..))), the Tm in data set [1] was 51.5 °C. Moreover, in data set [2], the folding enthalpy is -21.7 kcal/mol.

As to GGCGACGGAAACGTTGCC (((.(((....))).))), the Tm in data set [1] came to 65 °C. The folding enthalpy in data set [2] is -48.8 kcal/mol.

As for GGCGAGAAATCGCC (((((....))))), in data set [1], the Tm was found to be 65.5 °C. Moreover, the folding enthalpy in data set [2] was -26.4 kcal/mol.

As to GGCGAGTCGAAAGACGCC (((..(((....)))))), the Tm in data set [1] is 56.3 °C. In data set [2], the folding enthalpy was -22.2 kcal/mol.

For GGCGATCCGAAAGGAGCC (((..(((....)))))), in data set [1], the Tm turned out to be 53.9 °C. Moreover, the folding enthalpy in data set [2] was -35.4 kcal/mol.

On to GGCGATCGAAAGATTGCC (((.(((....))).))), for which the Tm in data set [1] turned out to be 62.9 °C. In addition, the folding enthalpy in data set [2] was -46.7 kcal/mol.

As for GGCGATGCGAAAGCAGCC (((..(((....)))))), the Tm in data set [1] stood at 58.5 °C. In addition, the folding enthalpy in data set [2] was -19.5 kcal/mol.

As for GGCGATTCGAAAGAAGCC (((..(((....)))))), the Tm in data set [1] came out at 46.4 °C. In data set [2], the folding enthalpy is -23.2 kcal/mol.

For the sequence GGCGCAGGAAACCGCGCC (((((.(....).))))), in data set [1], the Tm is 68.8 °C. For the same sequence, the folding enthalpy in data set [2] was -37.3 kcal/mol.
